This note sets out measurements from ChEMBL document CHEMBL2331271, “Stereoselective synthesis of a new class of potent and selective inhibitors of human Δ8,7-sterol isomerase” (Bioorg Med Chem, 2013).

The MIC is the lowest concentration that inhibits growth of the organism. Broadly, the IC50 is the concentration that inhibits the measured activity by half.

In brackets after ≈: the same amount, converted by molar mass. Activity calls are given as the source filed them. The calls are words filed in the database; no cut-off is given here. A value given as a limit tells only on which side of the number the result lay.

In one test the test system is Nakaseomyces glabratus. In words: Antifungal activity against Candida glabrata assessed as inhibition of fungal growth. Type of test: functional. A digest of the protocol:
(§1)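 MIC by DIN 58940-84 broth dilution, strains kept in log phase at 28 °C in yeast extract/peptone/glucose medium, 0.5 McFarland standard. Compounds in ethanol stock 0.8 mg/mL, tested at 50, 25 and 12.5 µg/mL in duplicate wells. Controls: sterility, ethanol-only, clotrimazole 0.5 µg/mL, ketoconazole series. MIC = lowest concentration giving visibly complete growth inhibition.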

Another test has as its system Saccharomyces cerevisiae. Kind of test: Antifungal activity against Saccharomyces cerevisiae assessed as inhibition of fungal growth. The test is classed as functional. A digest of the protocol:
as §1

For a further test, the system named is Yarrowia lipolytica. Kind of test: Antifungal activity against Yarrowia lipolytica assessed as inhibition of fungal growth. Type of test: functional. A digest of the protocol:
as §1

Test [1] deals with 3-beta-hydroxysteroid-Delta(8),Delta(7)-isomerase (Homo sapiens, UniProt Q15125). In words: Inhibition of delta8,7-sterol isomerase-mediated cholesterol biosynthesis in human HL60 cells assessed as increase in zymostenol accumulation. Type of test: cell-based. As to conditions: for inhibition: HL-60. The procedure, abridged:
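HL-60 cells (10^6) incubated 24 h at 37 °C, 5% CO2 in lipid-free medium with 1% LPDS, with compound in ethanol at final 1 or 50 µM. Cells were then saponified in 1 M NaOH at 70 °C for 60 min, extracted into TBME with cholestane internal standard, and silylated with TSIM. The sterol pattern was read by GC-MS full scan, with sterols identified by retention time and MS against authentic samples.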

The next test has as its system HL-60. Kind of test: Cytotoxicity against human HL60 cells by MTT assay. The test is classed as cell-based. The procedure, abridged:
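Human leukemia HL-60 cells, kept in RPMI 1640 with 10% FBS without antibiotics at 37 °C, 5% CO2. Cytotoxicity by standard Mosmann MTT test. IC50 from dose-response curves run in triplicate, reported with 95% confidence interval and R2.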
(Tetrazolium assays rely on reduction of a dye to a coloured formazan, in cell work by metabolically active cells.)

A short description of test [2]: Selectivity index, ratio of cytotoxic IC50 against human HL60 cells to IC50 for delta8,7-sterol isomerase-mediated cholesterol biosynthesis in human HL60 cells. The test is classed as functional, HL-60. A digest of the protocol: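 Cytotoxicity IC50 from the HL-60 MTT test, in triplicate. Cholesterol biosynthesis IC50 came from HL-60 cells given graded inhibitor concentrations for 24 h in lipid-free medium with 1% LPDS plus 2-13C-acetate at final 62.5 µg/mL. Labelled cholesterol was measured by GC-MS (ions 372–379, 462–469), normalised to Bradford protein, and % inhibition fitted sigmoidally with bottom 0, in triplicate.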

Sequence of 3-beta-hydroxysteroid-Delta(8),Delta(7)-isomerase (Q15125 whole entry): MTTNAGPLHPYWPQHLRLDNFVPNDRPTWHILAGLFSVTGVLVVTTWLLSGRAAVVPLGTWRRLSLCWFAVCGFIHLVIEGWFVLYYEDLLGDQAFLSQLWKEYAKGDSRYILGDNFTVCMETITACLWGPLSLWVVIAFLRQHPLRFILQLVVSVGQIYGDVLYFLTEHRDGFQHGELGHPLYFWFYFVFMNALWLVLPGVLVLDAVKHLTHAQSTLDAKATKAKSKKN

`CC(C)CCC[C@@H](C)[C@H]1CC[C@@]2(C)[C@H](O)[C@@H](NCc3cccc(Cl)c3Cl)CC[C@]12C`: the MIC in the test on Nakaseomyces glabratus, in the test on Saccharomyces cerevisiae and with Yarrowia lipolytica was 25 µg/mL (≈ 55 µM) each time. Also, in test [1], the inhibition result was “inactive”.
With `COc1ccc(CN[C@H]2CC[C@]3(C)[C@@H]([C@H](C)CCCC(C)C)CC[C@@]3(C)[C@H]2O)c(OC)c1`, the MIC with Nakaseomyces glabratus, with Saccharomyces cerevisiae and in the test on Yarrowia lipolytica was 25 µg/mL (≈ 56.1 µM) in each case.
As to `CC(C)CCC[C@@H](C)[C@H]1CC[C@@]2(C)[C@H](O)[C@@H](NCc3ccc(I)o3)CC[C@]12C`, the MIC in the test with Nakaseomyces glabratus, with Saccharomyces cerevisiae and in the test on Yarrowia lipolytica was 25 µg/mL (≈ 49.9 µM) in each case. Moreover, the inhibition result in test [1] was “inactive”.
`CC(C)CCC[C@@H](C)[C@H]1CC[C@@]2(C)[C@@H](O)[C@@H](N(C)Cc3ccccc3)CC[C@]12C`: the IC50 with HL-60 was determined as 7 µM; in test [1] it was 0.011 µM. The MIC in the test with Nakaseomyces glabratus, in the test with Saccharomyces cerevisiae and in the test with Yarrowia lipolytica was 25 µg/mL (≈ 62.6 µM) each time. Also, the Ratio IC50 in test [2] turned out to be 636.
As to `Cc1cccc(N[C@H]2CC[C@]3(C)[C@@H]([C@H](C)CCCC(C)C)CC[C@@]3(C)[C@H]2O)c1C` (mixture of isomers), the MIC in the test with Nakaseomyces glabratus, in the test with Saccharomyces cerevisiae and with Yarrowia lipolytica was 25 µg/mL each time.
In the case of `CC(C)CCC[C@@H](C)[C@H]1CC[C@@]2(C)[C@@H](O)[C@@H](NCc3ccc(Cl)cc3Cl)CC[C@]12C`, the MIC with Nakaseomyces glabratus, in the test with Saccharomyces cerevisiae and in the test with Yarrowia lipolytica was 25 µg/mL (≈ 55 µM) each time.
With `C=CCCCN(C)[C@H]1CC[C@]2(C)[C@@H]([C@H](C)CCCC(C)C)CC[C@@]2(C)[C@H]1O`, the IC50 in the test on HL-60 amounted to 7 µM; in test [1] it was 0.018 µM. Besides, the MIC in the test with Nakaseomyces glabratus, with Saccharomyces cerevisiae and in the test on Yarrowia lipolytica was 25 µg/mL (≈ 66.2 µM) in each case. Moreover, the “Ratio IC50” value in test [2] is 390.
As to `CC(C)CCC[C@@H](C)[C@H]1CC[C@@]2(C)[C@@H](O)[C@@H](N(C)C)CC[C@]12C`, the results for the half-inhibitory concentration (IC50) (in the test with HL-60; in test [1]) were 17 µM and 0.576 µM, respectively. For the same molecule, the MIC with Nakaseomyces glabratus, in the test on Saccharomyces cerevisiae and with Yarrowia lipolytica was 25 µg/mL (≈ 77.3 µM) each time.
Consider `CC(C)CCC[C@@H](C)[C@H]1CC[C@@]2(C)C(=O)[C@@H](N3CCN(C)CC3)CC[C@]12C`, for which the MIC in the test on Nakaseomyces glabratus, in the test on Saccharomyces cerevisiae and in the test on Yarrowia lipolytica was 25 µg/mL (≈ 66.4 µM) throughout. Moreover, the inhibition entry in test [1] was “inactive”.
In the case of `CC(C)CCC[C@@H](C)[C@H]1CC[C@@]2(C)[C@@H](O)[C@@H](N3CC(C)OC(C)C3)CC[C@]12C` (mixture of isomers), the MIC in the test on Nakaseomyces glabratus, in the test on Saccharomyces cerevisiae and in the test on Yarrowia lipolytica was 25 µg/mL in each case.
As to `CC(C)CCC[C@@H](C)[C@H]1CC[C@@]2(C)C(=O)[C@@H](N3C(C)COCC3C)CC[C@]12C` (some centres undefined), the MIC with Nakaseomyces glabratus, in the test with Saccharomyces cerevisiae and in the test on Yarrowia lipolytica was 25 µg/mL (≈ 63.8 µM) in each case. Moreover, in test [1], the inhibition entry was “inactive”.
With `C=CCCCN[C@H]1CC[C@]2(C)[C@@H]([C@H](C)CCCC(C)C)CC[C@@]2(C)[C@@H]1O`, the MIC with Nakaseomyces glabratus, in the test on Saccharomyces cerevisiae and in the test on Yarrowia lipolytica was 25 µg/mL (≈ 68.8 µM) each time. The inhibition entry in test [1] was “inactive”.
Take `CC(C)CCC[C@@H](C)[C@H]1CC[C@@]2(C)[C@@H](O)[C@@H](N)CC[C@]12C`: the IC50 came out at 11 µM in the test with HL-60 and 0.581 µM in test [1]. The MIC in the test on Nakaseomyces glabratus, in the test on Saccharomyces cerevisiae and with Yarrowia lipolytica was 25 µg/mL (≈ 84.6 µM) each time.
For `COc1ccc(CN[C@H]2CC[C@]3(C)[C@@H]([C@H](C)CCCC(C)C)CC[C@@]3(C)[C@H]2O)cc1`, the MIC with Nakaseomyces glabratus, in the test with Saccharomyces cerevisiae and in the test on Yarrowia lipolytica was 25 µg/mL (≈ 60.1 µM) in each case.
As for `CC(C)CCC[C@@H](C)[C@H]1CC[C@@]2(C)[C@@H](O)[C@@H](NCc3cccnc3)CC[C@]12C`, the MIC with Nakaseomyces glabratus, in the test on Saccharomyces cerevisiae and in the test on Yarrowia lipolytica was 25 µg/mL (≈ 64.7 µM) each time.
Turning to `CCN[C@H]1CC[C@]2(C)[C@@H]([C@H](C)CCCC(C)C)CC[C@@]2(C)[C@H]1O`, the MIC in the test with Nakaseomyces glabratus, in the test with Saccharomyces cerevisiae and in the test on Yarrowia lipolytica was 25 µg/mL (≈ 77.3 µM) each time.
As to `Cc1cccc(N[C@H]2CC[C@]3(C)[C@@H]([C@H](C)CCCC(C)C)CC[C@@]3(C)C2=O)c1C`, the MIC in the test with Nakaseomyces glabratus, in the test on Saccharomyces cerevisiae and in the test with Yarrowia lipolytica was 25 µg/mL (≈ 62.9 µM) in each case. Besides, the inhibition result in test [1] is “inactive”.
In the case of `CC(C)CCC[C@@H](C)[C@H]1CC[C@@]2(C)[C@@H](O)[C@@H](NCc3ccc(I)o3)CC[C@]12C`, the MIC with Nakaseomyces glabratus, in the test on Saccharomyces cerevisiae and in the test on Yarrowia lipolytica was 25 µg/mL (≈ 49.9 µM) in each case.
Turning to `CC(C)CCC[C@@H](C)[C@H]1CC[C@@]2(C)C(=O)[C@@H](NCc3cccnc3)CC[C@]12C`, the MIC in the test with Nakaseomyces glabratus, with Saccharomyces cerevisiae and with Yarrowia lipolytica was 25 µg/mL (≈ 65 µM) in each case. In test [1], the inhibition entry was “inactive”.
Regarding `CC(C)CCC[C@@H](C)[C@H]1CC[C@@]2(C)[C@@H](O)[C@@H](N(Cc3ccccc3)Cc3ccccc3)CC[C@]12C`, the concentration for half-maximal inhibition (IC50) with HL-60 is 27 µM; in test [1], more than 1 µM. For the same molecule, the minimal inhibitory concentration (MIC) in the test on Nakaseomyces glabratus, in the test with Saccharomyces cerevisiae and in the test on Yarrowia lipolytica was 25 µg/mL (≈ 52.5 µM) each time.
Take `CC(C)CCC[C@@H](C)[C@H]1CC[C@@]2(C)[C@@H](O)[C@@H](N3CCN(C)CC3)CC[C@]12C`: the MIC in the test on Nakaseomyces glabratus, in the test on Saccharomyces cerevisiae and in the test on Yarrowia lipolytica was 25 µg/mL (≈ 66 µM) each time.
Take `CC(C)CCC[C@@H](C)[C@H]1CC[C@@]2(C)[C@@H](O)[C@@H](NCc3cccc(Cl)c3)CC[C@]12C`: the MIC in the test with Nakaseomyces glabratus, in the test on Saccharomyces cerevisiae and in the test on Yarrowia lipolytica was 25 µg/mL (≈ 59.5 µM) in each case.
Turning to `CC(C)CCC[C@@H](C)[C@H]1CC[C@@]2(C)C(=O)[C@@H](N(C)C)CC[C@]12C`, the MIC in the test on Nakaseomyces glabratus, with Saccharomyces cerevisiae and in the test on Yarrowia lipolytica was 25 µg/mL (≈ 77.7 µM) in each case. The inhibition entry in test [1] was “inactive”.
For `CC(C)CCC[C@@H](C)[C@H]1CC[C@@]2(C)[C@@H](O)[C@@H](NCc3cccc(Cl)c3Cl)CC[C@]12C`, the minimal inhibitory concentration (MIC) in the test with Nakaseomyces glabratus, with Saccharomyces cerevisiae and with Yarrowia lipolytica was 25 µg/mL (≈ 55 µM) throughout.
Take `CC(C)CCC[C@@H](C)[C@H]1CC[C@@]2(C)[C@@H](O)[C@@H](NCc3ccccc3)CC[C@]12C`: the values for the IC50 (in the test on HL-60; in test [1]) were 8 µM and 0.015 µM, respectively. Further, the MIC with Nakaseomyces glabratus, in the test with Saccharomyces cerevisiae and in the test on Yarrowia lipolytica was 25 µg/mL (≈ 64.8 µM) each time.
As to `CC(C)CCC[C@@H](C)[C@H]1CC[C@@]2(C)[C@H](O)[C@@H](NCc3cccc(Cl)c3)CC[C@]12C`, the MIC in the test on Nakaseomyces glabratus, with Saccharomyces cerevisiae and with Yarrowia lipolytica was 25 µg/mL (≈ 59.5 µM) throughout. Moreover, the inhibition result in test [1] is “inactive”.
For `CC(C)CCC[C@@H](C)[C@H]1CC[C@@]2(C)[C@H](O)[C@@H](NCc3ccoc3)CC[C@]12C`, the MIC in the test with Nakaseomyces glabratus, with Saccharomyces cerevisiae and in the test with Yarrowia lipolytica was 25 µg/mL (≈ 66.6 µM) each time. Besides, the inhibition entry in test [1] was “inactive”.
In the case of `C=CCCCN[C@H]1CC[C@]2(C)[C@@H]([C@H](C)CCCC(C)C)CC[C@@]2(C)[C@H]1O`, the IC50 in the test with HL-60 was determined as 15 µM; in test [1], 0.058 µM. The MIC in the test on Nakaseomyces glabratus, with Saccharomyces cerevisiae and with Yarrowia lipolytica was 25 µg/mL (≈ 68.8 µM) each time.
Turning to `Clc1ccccc1C(c1ccccc1)(c1ccccc1)n1ccnc1` [CLOTRIMAZOLE], the results for the MIC in the test with Nakaseomyces glabratus, with Saccharomyces cerevisiae and in the test with Yarrowia lipolytica were 2.5 µg/mL (≈ 7.25 µM), 0.5 µg/mL (≈ 1.45 µM) and 1 µg/mL (≈ 2.9 µM), respectively.
Turning to `CC(C)CCC[C@@H](C)[C@H]1CC[C@@]2(C)[C@H](O)[C@@H](NCc3ccccc3)CC[C@]12C`, the MIC in the test with Nakaseomyces glabratus, in the test with Saccharomyces cerevisiae and in the test on Yarrowia lipolytica was 25 µg/mL (≈ 64.8 µM) throughout. In addition, in test [1], the inhibition result is “inactive”.
For `CC(C)CCC[C@@H](C)[C@H]1CC[C@@]2(C)[C@H](O)[C@@H](NCc3ccc(Cl)cc3Cl)CC[C@]12C`, the MIC in the test on Nakaseomyces glabratus, in the test on Saccharomyces cerevisiae and with Yarrowia lipolytica was 25 µg/mL (≈ 55 µM) each time. Moreover, the inhibition entry in test [1] is “inactive”.
For `C=CCCCN(Cc1ccccc1)[C@H]1CC[C@]2(C)[C@@H]([C@H](C)CCCC(C)C)CC[C@@]2(C)[C@H]1O`, the IC50 is 17 µM in the test with HL-60 and 0.082 µM in test [1]. In addition, the MIC in the test on Nakaseomyces glabratus, in the test on Saccharomyces cerevisiae and in the test with Yarrowia lipolytica was 25 µg/mL (≈ 55.1 µM) in each case.
Turning to `CC(C)CCC[C@@H](C)[C@H]1CC[C@@]2(C)[C@@H](O)[C@@H](NCc3ccoc3)CC[C@]12C`, the MIC in the test on Nakaseomyces glabratus, in the test with Saccharomyces cerevisiae and in the test on Yarrowia lipolytica was 25 µg/mL (≈ 66.6 µM) in each case.
